Measurements taken from ChEMBL document CHEMBL3392964, “Design, synthesis, and evaluation of novel imidazo[1,2-a][1,3,5]triazines and their derivatives as focal adhesion kinase inhibitors with antitumor activity” (J Med Chem, 2015).
The source made the active and inactive calls. No cut-off for these calls is given here.

Key:
U-87 MG [1] = assay: Reduction of cell adherence in human U87MG cells at 3 uM after 30 mins by toluidine blue staining-based […]; format: functional, U-87MG ATCC; set-up: scale not given: the % may be the effect or the level left
In short: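 U87-MG cells grown in 10% serum, trypsinised, diluted to 100 000 cells/mL in 10% serum medium, then treated 30 min with compound or DMSO. 20 000 cells per well allowed to attach 1 h. Fixed in 4% paraformaldehyde 30 min, stained with 0.1% toluidine blue in 4% PFA 30 min, washed, OD read at 620 nm for attached cells.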

[2] = Cell cycle arrest in human U87MG cells assessed as accumulation at S phase at 3 uM after 24 hrs by propidium iodide staining-based flow cytometry (reference value: 16%); format: functional; settings: U-87MG ATCC
In short: (§1)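 Cells plated at 10^5 per well, left overnight, then exposed 24 h to compound or vehicle; stained 15 min at 37 °C with propidium iodide/Triton buffer; DNA content by flow cytometry, phase distribution fitted by Dean–Jett–Fox; HCT-116 at 0.3–0.5 μM, U87-MG at 0.3–3 μM; significance by unpaired Student's t test; one representative experiment.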

[3] = Cell cycle arrest in human U87MG cells at < 3 uM after 24 hrs by propidium iodide staining-based flow cytometry; format: functional; settings: U-87MG ATCC; in short: as §1
HCT-116 [4] = assay: Induction of apoptosis in human HCT116 cells assessed as necrotic cells at 0.5 uM after 24 hrs by Annexin V-PE/7-AAD staining-based FACS analysis (reference value: 0.885%); format: functional
[5] = Cell cycle arrest in human HCT116 cells at < 0.5 uM after 24 hrs by propidium iodide staining-based flow cytometry; format: functional; settings: HCT-116; in short: as §1
[6] = Cell cycle arrest in human HCT116 cells assessed as accumulation at G0/G1 phase at 0.5 uM after 24 hrs by propidium iodide staining-based flow cytometry (reference value: 63.8%); format: functional; settings: HCT-116; in short: as §1
Focal adhesion kinase 1 [7] = molecular target: T1, Focal adhesion kinase 1 (Homo sapiens, UniProt Q05397); assay: Inhibition of FAK phosphorylation at tyrosine 397 in human HCT116 cells after 48 hrs by FACEFAK ELISA; format: cell-based; settings: HCT-116
In short: (§2)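 Cells in DMEM with 10% FBS, 3 × 10^3 per well, treated 48 h at 0.1, 1 and 10 μM. Fixed in 4% formaldehyde; antibodies to pTyr397-FAK or total FAK, HRP secondary, read at 450 nm. Crystal violet cell count at 595 nm. Phospho-FAK normalised to total FAK and cell number; fold decrease versus control, triplicate readings, three independent experiments.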

U-87 MG [8] = assay: Induction of apoptosis in human U87MG cells assessed as late apoptotic cells at 3 uM after 24 hrs by Annexin V-PE/7-AAD staining-based FACS analysis (reference value: 1.59%); format: functional, U-87MG ATCC
HCT-116 [9] = assay: Induction of apoptosis in human HCT116 cells assessed as viable cells at 0.5 uM after 24 hrs by Annexin V-PE/7-AAD staining-based FACS analysis (reference value: 93.2%); format: functional; settings: HCT-116, 24 h, read-out: Activity
[10] = Cell cycle arrest in human U87MG cells assessed as accumulation at G0/G1 phase at 3 uM after 24 hrs by propidium iodide staining-based flow cytometry (reference value: 61.7%); format: functional; settings: U-87MG ATCC; in short: as §1
Focal adhesion kinase 1 [11] = molecular target: T1, Focal adhesion kinase 1; assay: Inhibition of FAK phosphorylation at tyrosine 397 in human U87MG cells after 48 hrs by FACEFAK ELISA; format: cell-based; settings: U-87MG ATCC; in short: as §2
[12] = (§3) Inhibition of colony formation in human U87MG cells after 2 weeks by crystal violet staining-based assay; format: functional, cell-based, U-87MG ATCC; settings: U-87 MG, 336 h
In short: (§4)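 Seeding: 250 cells per well for HCT-116, 300 for U87MG, MDA-MB-231 and PC-3; incubated overnight, then exposed to a range of concentrations for 2 weeks. Fixed in 4% paraformaldehyde 30 min at room temperature, stained with 0.1% crystal violet. Colonies over 50 cells counted; colony formation rate calculated; IC50 by nonlinear regression.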

U-87MG ATCC [13] = assay: as §3; format: functional, cell-based; in short: as §4
U-87 MG [14] = assay: Induction of apoptosis in human U87MG cells assessed as early apoptotic cells at 3 uM after 24 hrs by Annexin V-PE/7-AAD staining-based FACS analysis (reference value: 0.691%); format: functional, U-87MG ATCC
[15] = Cell cycle arrest in human U87MG cells assessed as accumulation at G2/M phase at 3 uM after 24 hrs by propidium iodide staining-based flow cytometry (reference value: 20%); format: functional; settings: U-87MG ATCC; in short: as §1
U-87MG ATCC [16] = assay: Antiinvasive activity in human U87MG cells after 30 mins by boyden chamber assay; format: functional, cell-based

T1 sequence (Q05397 2-1052 limits assumed): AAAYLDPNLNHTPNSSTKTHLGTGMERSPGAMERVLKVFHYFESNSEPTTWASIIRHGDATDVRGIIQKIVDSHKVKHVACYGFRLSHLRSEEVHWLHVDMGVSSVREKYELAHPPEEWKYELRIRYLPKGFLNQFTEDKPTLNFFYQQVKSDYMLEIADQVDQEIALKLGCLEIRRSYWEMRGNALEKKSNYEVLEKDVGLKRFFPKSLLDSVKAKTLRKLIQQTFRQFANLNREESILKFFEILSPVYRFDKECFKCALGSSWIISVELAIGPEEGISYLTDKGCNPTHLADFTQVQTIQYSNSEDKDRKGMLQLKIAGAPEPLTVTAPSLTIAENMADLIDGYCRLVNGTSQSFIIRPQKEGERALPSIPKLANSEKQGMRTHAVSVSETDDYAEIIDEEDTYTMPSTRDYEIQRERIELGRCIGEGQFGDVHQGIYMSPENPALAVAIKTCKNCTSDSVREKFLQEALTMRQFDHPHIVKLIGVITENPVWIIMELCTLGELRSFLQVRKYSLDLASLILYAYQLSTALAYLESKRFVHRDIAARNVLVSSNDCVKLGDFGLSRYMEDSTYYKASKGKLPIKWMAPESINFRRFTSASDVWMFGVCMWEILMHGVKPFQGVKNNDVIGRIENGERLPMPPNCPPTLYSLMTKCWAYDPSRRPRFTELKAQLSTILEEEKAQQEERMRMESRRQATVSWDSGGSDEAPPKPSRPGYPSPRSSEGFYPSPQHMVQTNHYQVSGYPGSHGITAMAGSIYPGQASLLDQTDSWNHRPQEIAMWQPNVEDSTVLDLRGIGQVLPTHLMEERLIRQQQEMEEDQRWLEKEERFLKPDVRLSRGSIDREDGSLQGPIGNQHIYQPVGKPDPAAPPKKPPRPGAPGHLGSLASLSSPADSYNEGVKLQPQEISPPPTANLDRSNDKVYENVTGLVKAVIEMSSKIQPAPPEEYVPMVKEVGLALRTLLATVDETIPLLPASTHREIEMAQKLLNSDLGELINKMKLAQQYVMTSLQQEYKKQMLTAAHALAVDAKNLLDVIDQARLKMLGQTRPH

inhibition (Focal adhesion kinase 1 [7]): Dose-dependent effect | inhibition (Focal adhesion kinase 1 [11]): Dose-dependent effect | IC50 [12]: 420 nM
SMILES: C=COC(=O)NCc1ccc(Nc2nc(Nc3ccccc3C(=O)NC)n3ccnc3n2)cc1
Activity (U-87 MG [1]): 50% | Activity [2]: 5.08% | Activity [3]: Active | Activity (HCT-116 [4]): 7.77% | Activity [5]: Active | Activity [6]: 29.9% | Activity (U-87 MG [8]): 0.997% | viability at 0.5 µM (HCT-116 [9]): 62.9% | Activity [10]: 34.3% | inhibition (U-87MG ATCC [13]): Dose-dependent effect | Activity (U-87 MG [14]): 0.756% | Activity [15]: 58.8% | Activity (U-87MG ATCC [16]): Dose-dependent effect
